Assay results from ChEMBL document CHEMBL3085628, “Identification of CB1/CB2 ligands from Zanthoxylum bungeanum” (J Nat Prod, 2013).

Key:
Cannabinoid receptor 2 [1] = target: T1, Cannabinoid receptor 2 (Homo sapiens, UniProt P34972); assay: Displacement of [3H]-CP55940 from human CB2 receptor expressed in CHO cells preincubated for 1 hr followed by radioligand addition measured after 1 hr by liquid scintillation counting analysis; format: cell-based
Outline: (§1)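 CHO cells stably expressing human CB1 or CB2 grown 24 h at 2.0 × 10^5 cells/mL in DMEM/F12 with 10% FBS. They were preincubated 1 h with serial dilutions (top 5.0 μM for CB1, 10 μM for CB2; DMSO <0.1% final), then given 1 h 10 nM [3H]-Win 55,212-2 (CB1) or 2 nM [3H]-CP 55,940 (CB2). Cells were washed, NaOH-lysed and scintillation-counted. Uptake normalized to no-compound wells; sigmoid fit; mean ± SE, n = 6.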

Cannabinoid receptor 1 [2] = target: T2, Cannabinoid receptor 1 (Homo sapiens, UniProt P21554); assay: Displacement of [3H]-Win55212-2 from human CB1 receptor expressed in CHO cells preincubated for 1 hr followed by radioligand addition measured after 1 hr by liquid scintillation counting analysis; format: cell-based; outline: as §1
Cannabinoid receptor 1 [3] = target: T2, Cannabinoid receptor 1; assay: Inhibition of human CB1 receptor internalization expressed in CHO cells assessed as inhibition of [3H]-Win55212-2 uptake preincubated for 1 hr followed by radioligand addition measured after 1 hr by liquid scintillation counting analysis relative to control; format: cell-based; set-up: concentration or dose not given beside the values; conditions: concentration not given here; outline: as §1
Cannabinoid receptor 2 [4] = target: T1, Cannabinoid receptor 2; assay: Inhibition of human CB2 receptor internalization expressed in CHO cells assessed as inhibition of [3H]-CP55940 uptake preincubated for 1 hr followed by radioligand addition measured after 1 hr by liquid scintillation counting analysis relative to control; format: cell-based; set-up: concentration or dose not given beside the values; conditions: concentration not given here; outline: as §1
Homo sapiens = organism: Homo sapiens; assay: Selectivity ratio of IC50 for human CB1 receptor to IC50 for human CB2 receptor
[5] = target: T3, G-protein coupled receptor 151 (Homo sapiens) (UniProt Q8TDV0); assay: Agonist activity at GPR151 (unknown origin) expressed in CHO-K1 cells at 10 uM after 90 to 180 mins by beta-arrestin assay relative to control; format: cell-based
T3 sequence (whole entry): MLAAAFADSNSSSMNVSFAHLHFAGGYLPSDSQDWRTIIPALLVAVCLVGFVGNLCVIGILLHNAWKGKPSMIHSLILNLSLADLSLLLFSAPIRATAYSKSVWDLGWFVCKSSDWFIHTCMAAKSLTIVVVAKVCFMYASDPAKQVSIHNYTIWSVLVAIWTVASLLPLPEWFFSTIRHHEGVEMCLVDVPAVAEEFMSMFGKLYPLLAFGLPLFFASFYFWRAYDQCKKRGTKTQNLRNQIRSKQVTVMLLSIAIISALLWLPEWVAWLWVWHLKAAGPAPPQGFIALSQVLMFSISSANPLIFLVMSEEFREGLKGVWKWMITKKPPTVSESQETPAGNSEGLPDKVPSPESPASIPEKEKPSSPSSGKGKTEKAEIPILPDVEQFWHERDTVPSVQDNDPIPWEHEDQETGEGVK

Cannabinoid receptor 2 [6] = target: T1, Cannabinoid receptor 2; assay: Antagonist activity at CB2 receptor (unknown origin) at 10 uM after 3 to 5 hrs by beta-arrestin assay relative to control
[7] = target: T4, Follicle-stimulating hormone receptor (Homo sapiens) (UniProt P23945); assay: Agonist activity at FSHR (unknown origin) at 10 uM after 90 to 180 mins by beta-arrestin assay relative to control
T4 sequence (whole entry): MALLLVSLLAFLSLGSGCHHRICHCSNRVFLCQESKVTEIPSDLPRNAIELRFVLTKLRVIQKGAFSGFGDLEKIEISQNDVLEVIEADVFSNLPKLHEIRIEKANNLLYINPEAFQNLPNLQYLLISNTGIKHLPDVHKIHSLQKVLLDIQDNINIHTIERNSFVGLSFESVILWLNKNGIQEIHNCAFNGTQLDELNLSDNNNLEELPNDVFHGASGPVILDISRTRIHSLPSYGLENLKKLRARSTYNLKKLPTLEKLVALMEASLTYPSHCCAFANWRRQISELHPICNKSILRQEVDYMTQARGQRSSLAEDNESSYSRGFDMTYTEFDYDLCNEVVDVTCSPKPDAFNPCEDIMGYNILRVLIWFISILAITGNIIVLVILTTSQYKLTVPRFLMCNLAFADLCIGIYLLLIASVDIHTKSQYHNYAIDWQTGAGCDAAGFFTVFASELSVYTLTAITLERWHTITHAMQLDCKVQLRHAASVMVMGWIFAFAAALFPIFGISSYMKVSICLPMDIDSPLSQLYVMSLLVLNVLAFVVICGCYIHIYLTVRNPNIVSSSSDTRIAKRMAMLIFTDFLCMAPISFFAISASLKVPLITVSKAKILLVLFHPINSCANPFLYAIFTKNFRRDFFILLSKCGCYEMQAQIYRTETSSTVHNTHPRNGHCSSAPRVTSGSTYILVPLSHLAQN

[8] = target: Histamine H4 receptor (Homo sapiens) (UniProt Q9H3N8); assay: Agonist activity at HRH4 (unknown origin) at 10 uM after 90 to 180 mins by beta-arrestin assay relative to control
Cannabinoid receptor 1 [9] = target: T2, Cannabinoid receptor 1; assay: Antagonist activity at CB1 receptor (unknown origin) at 10 uM after 3 to 5 hrs by beta-arrestin assay relative to control
[10] = target: T5, Prolactin-releasing peptide receptor (Homo sapiens) (UniProt P49683); assay: Antagonist activity at PRLHR (unknown origin) at 10 uM after 3 to 5 hrs by beta-arrestin assay relative to control
T5 sequence (whole entry): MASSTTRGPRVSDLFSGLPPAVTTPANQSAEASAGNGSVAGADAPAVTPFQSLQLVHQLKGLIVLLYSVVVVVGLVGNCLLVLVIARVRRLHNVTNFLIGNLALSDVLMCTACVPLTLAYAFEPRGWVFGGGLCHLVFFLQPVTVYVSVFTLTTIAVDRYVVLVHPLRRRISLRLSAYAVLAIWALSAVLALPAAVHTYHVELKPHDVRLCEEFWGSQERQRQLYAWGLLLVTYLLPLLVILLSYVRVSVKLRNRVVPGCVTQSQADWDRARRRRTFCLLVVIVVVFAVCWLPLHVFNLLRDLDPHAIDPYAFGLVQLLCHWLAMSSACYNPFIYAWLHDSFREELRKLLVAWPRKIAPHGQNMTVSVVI

Cannabinoid receptor 2 [11] = target: T1, Cannabinoid receptor 2; assay: Agonist activity at CB2 receptor (unknown origin) at 10 uM after 90 to 180 mins by beta-arrestin assay relative to control
[12] = target: T6, Probable G-protein coupled receptor 132 (Homo sapiens) (UniProt Q9UNW8); assay: Agonist activity at GPR132 (unknown origin) expressed in CHO-K1 cells at 10 uM after 90 to 180 mins by beta-arrestin assay relative to control; format: cell-based
T6 sequence (whole entry): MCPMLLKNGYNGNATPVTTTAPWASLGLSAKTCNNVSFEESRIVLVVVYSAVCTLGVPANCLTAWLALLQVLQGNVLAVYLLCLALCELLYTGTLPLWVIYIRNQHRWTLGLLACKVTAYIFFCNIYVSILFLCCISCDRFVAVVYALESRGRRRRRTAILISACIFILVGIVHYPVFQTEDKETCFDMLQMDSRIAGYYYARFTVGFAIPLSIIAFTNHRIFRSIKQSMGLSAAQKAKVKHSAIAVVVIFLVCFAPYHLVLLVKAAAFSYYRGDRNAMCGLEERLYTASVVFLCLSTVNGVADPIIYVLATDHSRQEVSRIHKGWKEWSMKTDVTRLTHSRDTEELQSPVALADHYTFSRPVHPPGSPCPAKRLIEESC

[13] = target: T7, Relaxin-3 receptor 1 (Homo sapiens) (UniProt Q9NSD7); assay: Agonist activity at RXFP3 (unknown origin) at 10 uM after 90 to 180 mins by beta-arrestin assay relative to control
T7 sequence (whole entry): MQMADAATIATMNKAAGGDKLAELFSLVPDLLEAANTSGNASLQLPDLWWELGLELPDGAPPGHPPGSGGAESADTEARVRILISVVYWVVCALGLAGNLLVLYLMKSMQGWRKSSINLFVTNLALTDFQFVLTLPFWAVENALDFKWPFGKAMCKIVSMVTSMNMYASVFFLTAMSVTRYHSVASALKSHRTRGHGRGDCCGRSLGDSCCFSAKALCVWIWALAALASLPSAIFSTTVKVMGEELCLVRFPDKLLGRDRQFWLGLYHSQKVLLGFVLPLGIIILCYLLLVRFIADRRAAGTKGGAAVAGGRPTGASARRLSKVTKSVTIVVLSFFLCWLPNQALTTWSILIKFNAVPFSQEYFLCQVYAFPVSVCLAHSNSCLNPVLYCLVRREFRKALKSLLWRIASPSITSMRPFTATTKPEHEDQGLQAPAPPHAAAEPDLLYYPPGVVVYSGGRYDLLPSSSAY

[14] = target: T5, Prolactin-releasing peptide receptor (Homo sapiens); assay: Agonist activity at PRLHR (unknown origin) at 10 uM after 90 to 180 mins by beta-arrestin assay relative to control
[15] = target: Prostaglandin E2 receptor EP2 subtype (Homo sapiens) (UniProt P43116); assay: Agonist activity at PTGER2 (unknown origin) at 10 uM after 90 to 180 mins by beta-arrestin assay relative to control
Cannabinoid receptor 2 [16] = target: T1, Cannabinoid receptor 2; assay: Agonist activity at CB2 receptor (unknown origin) after 90 to 180 mins by beta-arrestin assay
[17] = target: T4, Follicle-stimulating hormone receptor (Homo sapiens); assay: Antagonist activity at FSHR (unknown origin) at 10 uM after 3 to 5 hrs by beta-arrestin assay relative to control
Cannabinoid receptor 1 [18] = target: T2, Cannabinoid receptor 1; assay: Agonist activity at CB1 receptor (unknown origin) at 10 uM after 90 to 180 mins by beta-arrestin assay relative to control
[19] = target: G-protein coupled receptor 55 (Homo sapiens) (UniProt Q9Y2T6); assay: Agonist activity at GPR55 (unknown origin) expressed in CHO-K1 cells at 10 uM after 90 to 180 mins by beta-arrestin assay relative to control; format: cell-based
G-protein coupled receptor 55 (Homo sapiens), sequence (Q9Y2T6 whole entry): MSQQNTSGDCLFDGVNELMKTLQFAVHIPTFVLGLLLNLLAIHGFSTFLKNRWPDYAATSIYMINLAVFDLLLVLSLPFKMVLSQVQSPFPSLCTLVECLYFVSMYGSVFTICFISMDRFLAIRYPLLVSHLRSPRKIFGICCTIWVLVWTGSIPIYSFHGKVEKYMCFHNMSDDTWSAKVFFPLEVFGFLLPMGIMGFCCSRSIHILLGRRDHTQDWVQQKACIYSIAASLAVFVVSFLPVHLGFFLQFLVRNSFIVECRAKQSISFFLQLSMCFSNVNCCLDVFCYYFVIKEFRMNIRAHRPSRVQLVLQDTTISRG

T1 sequence (P34972 whole entry): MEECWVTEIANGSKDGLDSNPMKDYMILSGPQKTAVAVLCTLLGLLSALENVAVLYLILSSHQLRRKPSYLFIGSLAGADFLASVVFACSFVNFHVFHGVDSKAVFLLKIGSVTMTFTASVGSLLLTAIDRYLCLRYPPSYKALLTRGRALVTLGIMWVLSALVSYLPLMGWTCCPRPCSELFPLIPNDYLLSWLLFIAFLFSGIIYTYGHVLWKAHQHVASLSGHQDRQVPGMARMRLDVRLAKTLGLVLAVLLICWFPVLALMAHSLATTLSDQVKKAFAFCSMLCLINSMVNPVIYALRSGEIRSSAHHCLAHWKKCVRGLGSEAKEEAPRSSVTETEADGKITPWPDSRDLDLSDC
T2 sequence (P21554 whole entry): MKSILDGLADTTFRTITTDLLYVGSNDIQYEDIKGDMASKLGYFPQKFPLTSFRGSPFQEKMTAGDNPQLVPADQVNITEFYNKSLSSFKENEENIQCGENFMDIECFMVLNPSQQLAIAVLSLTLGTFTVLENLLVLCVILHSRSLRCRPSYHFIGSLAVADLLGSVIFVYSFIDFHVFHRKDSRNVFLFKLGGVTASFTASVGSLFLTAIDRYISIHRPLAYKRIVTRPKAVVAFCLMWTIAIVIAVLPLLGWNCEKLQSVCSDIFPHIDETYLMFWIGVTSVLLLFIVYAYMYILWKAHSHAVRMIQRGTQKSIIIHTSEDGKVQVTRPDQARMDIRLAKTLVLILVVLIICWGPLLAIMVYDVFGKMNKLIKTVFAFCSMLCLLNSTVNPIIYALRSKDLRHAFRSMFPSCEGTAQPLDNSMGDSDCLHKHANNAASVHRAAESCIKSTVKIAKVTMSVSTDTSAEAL
Prostaglandin E2 receptor EP2 subtype (Homo sapiens), sequence (P43116 whole entry): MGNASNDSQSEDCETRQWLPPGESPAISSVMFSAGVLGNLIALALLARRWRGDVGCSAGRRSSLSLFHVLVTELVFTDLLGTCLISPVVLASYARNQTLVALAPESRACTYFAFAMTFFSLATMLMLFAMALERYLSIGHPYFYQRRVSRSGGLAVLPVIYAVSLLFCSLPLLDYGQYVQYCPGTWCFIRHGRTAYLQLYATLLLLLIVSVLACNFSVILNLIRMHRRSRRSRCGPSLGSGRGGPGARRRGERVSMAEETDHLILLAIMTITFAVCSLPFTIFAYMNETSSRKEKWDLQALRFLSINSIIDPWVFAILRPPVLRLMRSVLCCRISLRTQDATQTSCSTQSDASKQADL

SMILES	IC50 (Cannabinoid receptor 2 [1]) [nM]	IC50 (Cannabinoid receptor 1 [2]) [nM]	inhibition (Cannabinoid receptor 1 [3]) [%]	inhibition (Cannabinoid receptor 2 [4]) [%]	Ratio IC50 (Homo sapiens)	further results
CCCCCCCCC/C=C/C=C/C(=O)NCC(C)(C)O [TETRAHYDROBUNGEANOOL]	2	4600	30	73	2560	–
C/C=C/C=C/C=C/CC/C=C/C=C/C(=O)NCC(C)C	664	100	37	57	0.15	Activity [5]: 76%; inhibition (Cannabinoid receptor 2 [6]): 15%; Activity [7]: 5%; Activity [8]: 18%; inhibition (Cannabinoid receptor 1 [9]): 72%; inhibition [10]: 52%; % activity (Cannabinoid receptor 2 [11]): 64%; Activity [12]: 61%; Activity [13]: 18%; Activity [14]: 5%; Activity [15]: 7%; EC50 (Cannabinoid receptor 2 [16]): 41.7 nM; inhibition [17]: 68%; Activity (Cannabinoid receptor 1 [18]): 5%; Activity [19]: 67%
C/C=C/C=C/C=C\CC/C=C/C(=O)NCC(C)(O)CO (centres undefined)	168	41	76	65	0.24	–
CC/C=C/C/C=C\CC/C=C/C=C/C(=O)NCC(C)(C)O	9100	2400	45	62	0.26	–
C/C=C/C=C/C=C\CC/C=C/C(=O)NCC(C)(C)O	59	7400	–	–	–	–

Now from value to compound, other results behind:

IC50 (Cannabinoid receptor 2 [1]) [nM]	IC50 (Cannabinoid receptor 1 [2]) [nM]	inhibition (Cannabinoid receptor 1 [3]) [%]	inhibition (Cannabinoid receptor 2 [4]) [%]	Ratio IC50 (Homo sapiens)	SMILES	further results
131	9	–	–	–	C/C=C/C=C/C=C/CC/C=C/C(=O)NCC(C)(C)O	–
197	184	31	65	0.9	C/C=C/C=C/C=C\CC/C=C/C=C/C(=O)NCC(C)(C)O	–
224	1390	39	34	6.2	C/C=C/C=C/C=C/CC/C=C/C=C/C(=O)NCC(C)(C)O	–
